Laboratory results taken from ChEMBL document CHEMBL3227978, “Azetidine derivatives of tricyclic antidepressant agents” (J Med Chem, 1979).
Active and inactive are the calls of the source. The calls are words filed in the database; no cut-off is given here.

Assays:
[1] = test system: Mus musculus; assay: Antidepressant activity in ICEM:CET (SPF Caw) mouse assessed as antagonism of reserpine-induced hypothermia at 25 mg/kg, po administered via gavage 30 mins before reserpine challenge measured 4 hrs after reserpine treatment; type: functional, organism-based; design: dose 25 mg/kg
In short: (§1)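 Male mice, 18-22 g, groups of ten, housed the evening before with a 9-h fast and water until 2 h before testing. Gavage dosing at 25 mg/kg in 0.5% Methocel, 30 min before reserpine 2.5 mg/kg ip in 0.5% acetic acid. Read blind: blepharospasm scored (Rubin scale) at 1 h, rectal thermocouple temperature at 4 h.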

[2] = test system: Mus musculus; assay: Antidepressant activity in ICEM:CET (SPF Caw) mouse assessed as antagonism of reserpine-induced blepharospasm at 25 mg/kg, po administered via gavage 30 mins before reserpine challenge measured 1 hr after reserpine treatment; type: functional, organism-based; design: dose 25 mg/kg; in short: as §1
[3] = test system: Mus musculus; assay: Antidepressant activity in po dosed ICEM:CET (SPF Caw) mouse assessed as antagonism of reserpine-induced hypothermia administered via gavage 30 mins before reserpine challenge measured 4 hrs after reserpine treatment; type: functional
In short: (§2)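 Groups of ten male mice (18-22 g), fasted 9 h with water until 2 h pre-test. Oral gavage in 0.5% Methocel at doses below the 25 mg/kg screen, 30 min before reserpine 2.5 mg/kg ip. Blepharospasm scored blind at 1 h, rectal temperature at 4 h. ED50 estimated by eye-fit linear plots on semilogarithmic paper.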

[4] = test system: Mus musculus; assay: Orientative acute toxicity in po dosed ICEM:CET (SPF Caw) mouse administered via gavage measured for 60 mins after drug dosing by Irwin's test; type: organism-based; conditions: in vivo, 1 h
In short: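 Male ICEM:CET (SPF Caw) mice, 18-22 g. Oral gavage, suspended or dissolved in 0.5% Methocel at 0.1 mL/10 g body weight. Doses of at least 25, 50, 100, 200, 400 and 800 mg/kg, four animals per dose. Animals were observed closely for 60 min after dosing during Irwin's symptomatologic test, and an approximate LD50 was estimated.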

[5] = test system: Mus musculus; assay: Anticonvulsant activity in po dosed ICEM:CET (SPF Caw) mouse assessed as antagonism of pentylenetetrazole-induced flexor-extensor tonic convulsions administered via gavage 30 mins before pentylenetetrazole challenge; type: functional
In short: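 Male mice, 18-22 g, dosed orally by gavage in 0.5% Methocel (0.1 mL/10 g), starting at a 50 mg/kg screening dose, then graded doses. Pentylenetetrazole 130 mg/kg ip given 30 min later. Ten mice per dose and for controls. Dose preventing flexor-extensor tonic convulsions in 50% of animals read from dose-response curves (ED50).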

[6] = test system: Mus musculus; assay: Antidepressant activity in po dosed ICEM:CET (SPF Caw) mouse assessed as antagonism of reserpine-induced blepharospasm administered via gavage 30 mins before reserpine challenge measured 1 hr after reserpine treatment; type: functional; in short: as §2

In the case of CC(C)(C)N1CC(N2c3ccccc3CCc3ccccc32)C1, the Activity [1] is reported as “inactive” and the Activity [2] is reported as “inactive”.
For c1ccc2c(c1)COc1ccccc1N2CC1CNC1, the Activity [1] was “inactive” and the Activity [2] was “inactive”.
For CC(C)N1CC(CN2c3ccccc3COc3ccccc32)C1, the Activity [1] was “inactive” and the Activity [2] was “inactive”.
With c1ccc2c(c1)CCc1ccccc1N2CC1CNC1 the Activity [1] was “inactive” and the Activity [2] was “inactive”.
In the case of CC(C)N1CC(CN2c3ccccc3CCc3ccccc32)C1, the Activity [1] is reported as “inactive” and the Activity [2] is reported as “inactive”.
With c1ccc2c(c1)COc1ccccc1N2C1CNC1 the Activity [1] was “inactive” and the Activity [2] was “inactive”.
For CC(C)(C)N1CC(N2c3ccccc3Sc3ccccc32)C1, the Activity [1] was “inactive” and the Activity [2] was “inactive”.
c1ccc2c(c1)CCc1ccccc1N2C1CNC1 was tested, and the Activity [1] was “inactive” and the Activity [2] was “inactive”.
With CC(C)(C)N1CC(N2c3ccccc3Sc3ccc(C(F)(F)F)cc32)C1 the Activity [1] was “inactive” and the Activity [2] was “inactive”.
CC(C)(C)N1CC(N2c3ccccc3Sc3ccc(Cl)cc32)C1 was tested, and the Activity [1] was “inactive” and the Activity [2] was “inactive”.
c1ccc2c(c1)Sc1ccccc1N2C1CNC1 was tested, and the Activity [1] was “inactive” and the Activity [2] was “inactive”.
With CC(C)N1CC(N2c3ccccc3CCc3ccccc32)C1 the Activity [1] was “inactive” and the Activity [2] was “inactive”.
Work on CNC1CN(C2c3ccccc3COc3ccccc32)C1.O=C(O)/C=C/C(=O)O (single isomer, unassigned; (-)) yielded an ED50 [3] of 14.1 mg/kg, an LD50 [4] of 100 mg/kg and an ED50 [5] greater than 50 mg/kg. It also gave an ED50 [6] of 1.3 mg/kg.
